Reference: ChEMBL document CHEMBL2177071, “The effect of Pro(2) modifications on the structural and pharmacological properties of endomorphin-2” (J Med Chem, 2012)

Experiments:
Mu-type opioid receptor [1] = target: T1, Mu-type opioid receptor (Rattus norvegicus, UniProt P33535); test: Agonist activity at mu opioid receptor in Wistar rat brain membranes after 60 mins by [35S]GTPgammaS binding assay; type: functional, cell membranes, Membrane
[2] = target: Delta-type opioid receptor (Rattus norvegicus) (UniProt P33533); test: (§1) Displacement of [3H][Ile5,6]deltorphin 2 from delta opioid receptor in Wistar rat brain membranes; type: cell membranes; conditions: Membrane
How it was run: (§2)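 Competitive displacement in crude rat brain membrane preparation, with the test peptide at a range of concentrations. Ki is calculated from EC50 by Cheng–Prusoff, Ki = EC50/(1+[ligand]/Kd), using Kd values from the literature. Means ± SEM, n ≥ 3.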

[3] = target: Delta-type opioid receptor (Rattus norvegicus, UniProt P33533); test: as §1; type: cell membranes, Membrane; how it was run: as §2
Mu-type opioid receptor [4] = target: T1, Mu-type opioid receptor; type: cell membranes, Wistar, Membrane
[5] = Half life in Wistar rat brain homogenate; type: ADME, tissue-based
How it was run: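 Peptide incubated in crude rat brain membrane homogenate with a protein content of 4.7 mg/mL, and its disappearance followed over time. Half-life is calculated from pseudo-first-order kinetics. Means of at least three individual experiments ± SEM.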

T1 sequence (P33535 whole entry): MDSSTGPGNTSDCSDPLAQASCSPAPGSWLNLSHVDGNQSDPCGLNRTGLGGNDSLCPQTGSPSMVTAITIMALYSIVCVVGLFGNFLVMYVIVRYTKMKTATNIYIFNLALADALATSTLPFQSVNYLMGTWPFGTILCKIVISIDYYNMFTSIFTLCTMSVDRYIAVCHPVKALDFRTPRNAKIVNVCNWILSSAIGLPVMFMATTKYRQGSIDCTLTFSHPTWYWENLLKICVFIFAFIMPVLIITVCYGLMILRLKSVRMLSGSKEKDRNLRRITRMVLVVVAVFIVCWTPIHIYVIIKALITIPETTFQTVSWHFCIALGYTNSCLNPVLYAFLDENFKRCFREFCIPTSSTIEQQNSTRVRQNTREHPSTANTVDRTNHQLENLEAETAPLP
Delta-type opioid receptor, sequence (P33533 whole entry): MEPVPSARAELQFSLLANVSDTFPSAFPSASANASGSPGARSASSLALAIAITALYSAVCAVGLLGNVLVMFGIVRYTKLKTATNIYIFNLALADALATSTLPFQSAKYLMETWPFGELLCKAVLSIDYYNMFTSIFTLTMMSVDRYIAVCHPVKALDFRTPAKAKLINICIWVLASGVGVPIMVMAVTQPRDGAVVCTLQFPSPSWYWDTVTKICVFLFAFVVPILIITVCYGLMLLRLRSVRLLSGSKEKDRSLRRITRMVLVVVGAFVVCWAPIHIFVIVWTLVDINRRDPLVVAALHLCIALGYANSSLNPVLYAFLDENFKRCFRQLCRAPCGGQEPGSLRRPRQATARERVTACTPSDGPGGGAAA
Delta-type opioid receptor (Rattus norvegicus), sequence (P33533 whole entry): as above

Row | SMILES | EC50 (Mu-type opioid receptor [1]) [nM] | Activity [2] | Ki [3] [µM] | Ki (Mu-type opioid receptor [4]) [nM] | half-life [5] [min]
1 | NC(=O)[C@H](Cc1ccccc1)NC(=O)[C@H](Cc1ccccc1)NC(=O)C[C@@H]1CCCN1C(=O)[C@@H](N)Cc1ccc(O)cc1 | 845 | Dose-dependent effect | > 10 | 27 | 34
2 | NC(=O)[C@H](Cc1ccccc1)NC(=O)[C@H](Cc1ccccc1)NC(=O)[C@@H]1CCCN1C(=O)[C@@H](N)Cc1ccc(O)cc1 [ENDOMORPHIN 2] | – | Dose-dependent effect | – | – | 5.8
3 | NC(=O)[C@H](Cc1ccccc1)NC(=O)[C@H](Cc1ccccc1)NC(=O)[C@H]1CC=C[C@H]1NC(=O)[C@@H](N)Cc1ccc(O)cc1 | – | Dose-dependent effect | 9.93 | – | > 1200
4 | NC(=O)[C@H](Cc1ccccc1)NC(=O)[C@H](Cc1ccccc1)NC(=O)[C@@H]1C[C@@H](O)CN1C(=O)[C@@H](N)Cc1ccc(O)cc1 | 66 | Dose-dependent effect | > 10 | 44 | 17
5 | NC(=O)[C@H](Cc1ccccc1)NC(=O)[C@H](Cc1ccccc1)NC(=O)[C@H]1CC=CC[C@H]1NC(=O)[C@@H](N)Cc1ccc(O)cc1 | – | Dose-dependent effect | 1.03 | – | > 1200
6 | NC(=O)[C@H](Cc1ccccc1)NC(=O)[C@H](Cc1ccccc1)NC(=O)[C@@H]1CC=CC[C@@H]1NC(=O)[C@@H](N)Cc1ccc(O)cc1 | – | Dose-dependent effect | > 10 | – | –
7 | NC(=O)[C@H](Cc1ccccc1)NC(=O)[C@H](Cc1ccccc1)NC(=O)[C@@H]1CC=C[C@@H]1NC(=O)[C@@H](N)Cc1ccc(O)cc1 | – | Dose-dependent effect | > 10 | – | –
